The source of these data is ChEMBL document CHEMBL1145192, “Discovery of a novel class of reversible non-peptide caspase inhibitors via a structure-based approach” (J Med Chem, 2005).

The target in one test is T1, Caspase-3 (Homo sapiens, UniProt P42574).
T1 sequence (P42574 whole entry): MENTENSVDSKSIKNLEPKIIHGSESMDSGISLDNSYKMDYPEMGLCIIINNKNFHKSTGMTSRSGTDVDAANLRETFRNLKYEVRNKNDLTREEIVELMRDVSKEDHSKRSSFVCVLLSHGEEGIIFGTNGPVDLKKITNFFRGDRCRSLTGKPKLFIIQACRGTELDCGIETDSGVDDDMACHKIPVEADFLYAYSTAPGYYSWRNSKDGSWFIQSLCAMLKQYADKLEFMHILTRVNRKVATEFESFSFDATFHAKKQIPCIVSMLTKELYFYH
Kind of test: Inhibitory concentration against caspase-3 expressed in Escherichia coli. BL21(DE3) by fluorometric assay.

The next test addresses T2, Caspase-7 (Homo sapiens, UniProt P55210).
T2 sequence (P55210 whole entry): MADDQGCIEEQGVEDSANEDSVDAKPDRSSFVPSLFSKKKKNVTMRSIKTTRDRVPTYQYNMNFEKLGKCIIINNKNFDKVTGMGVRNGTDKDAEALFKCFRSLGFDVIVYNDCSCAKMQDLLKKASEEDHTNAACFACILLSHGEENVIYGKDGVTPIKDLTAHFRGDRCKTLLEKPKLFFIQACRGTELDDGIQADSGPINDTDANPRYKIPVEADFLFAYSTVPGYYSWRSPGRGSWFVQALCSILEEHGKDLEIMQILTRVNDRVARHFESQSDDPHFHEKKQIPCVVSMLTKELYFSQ
Kind of test: Inhibitory concentration against caspase-7 expressed in Escherichia coli. BL21(DE3) by fluorometric assay.

Test [1] addresses T3, Caspase-8 (Homo sapiens, UniProt Q14790). In words: Inhibitory concentration against caspase-8 expressed in Escherichia coli. BL21(DE3) by fluorometric assay.
For test [2], the target named is T3, Caspase-8. In words: Binding affinity against caspase-8 expressed in Escherichia coli. BL21(DE3) by fluorometric assay. The method, boiled down: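 E. coli-expressed active caspase-8, titrated with Z-VAD-FMK, 25-50 nM, with 40 µM Ac-IETD-AFC in 10 mM phosphate buffer (pH 7.5), 10 mM NaCl. Fluorescence at ex 405 / em 505 nm, followed kinetically over 30 min at room temperature. Ki from Lineweaver-Burk double-reciprocal analysis over varied substrate concentrations, assuming competitive inhibition.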

Where only a bound is given, the exact number is not on record here.

What is called IC50 is the concentration needed to halve the response being measured. The Ki is a measure of affinity in units of concentration, obtained from inhibition or displacement.

T3 sequence (Q14790 217-374 limits assumed): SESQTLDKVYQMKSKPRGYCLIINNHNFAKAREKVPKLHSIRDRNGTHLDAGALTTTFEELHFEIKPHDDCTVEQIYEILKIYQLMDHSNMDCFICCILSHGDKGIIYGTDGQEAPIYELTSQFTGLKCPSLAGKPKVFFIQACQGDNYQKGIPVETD
T3 sequence (Q14790 385-479 limits assumed): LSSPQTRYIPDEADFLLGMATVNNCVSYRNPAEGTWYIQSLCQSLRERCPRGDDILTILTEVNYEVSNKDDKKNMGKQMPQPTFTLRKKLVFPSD

As to `COc1ccc(N/C=C(\C#N)c2nc(-c3cc4cc([N+](=O)[O-])ccc4oc3=O)cs2)cc1`, the half-inhibitory concentration (IC50) at Caspase-3 is > 1000 µM.
The same measure, in the same setting: then `CCOC(=O)c1ccc(N/C=C(\C#N)c2nc(-c3cc4cc([N+](=O)[O-])ccc4oc3=O)cs2)cc1`, with > 100 µM.
Regarding `O=C(NCc1ccco1)c1csc(C2COc3ccccc3O2)n1` (configuration not stated), the concentration for half-maximal inhibition (IC50) is > 200 µM at Caspase-7, 60 µM against Caspase-8 [1] and 133 µM at Caspase-3.
`CCOC(=O)c1csc(C2COc3ccccc3O2)n1` (configuration not stated) gave a Ki on Caspase-8 [2] of 30 µM.
In the case of `O=C(Oc1ccccc1)c1csc(C2COc3ccccc3O2)n1` (configuration not stated), the figures for the IC50 against Caspase-7 and on Caspase-8 [1] were > 200 µM and 60 µM, respectively.
`O=C(c1csc(C2COc3ccccc3O2)n1)N1CCOCC1` (configuration not stated): the results for the concentration for half-maximal inhibition (IC50) against Caspase-7, against Caspase-8 [1] and against Caspase-3 were > 200 µM, > 200 µM and 150 µM, respectively.
For the compound `CN(C)C(=O)c1csc(C2COc3ccccc3O2)n1` (configuration not stated), the figures for the half-maximal inhibitory concentration (IC50) at Caspase-7, at Caspase-8 [1] and at Caspase-3 were > 200 µM, > 200 µM and 129 µM, respectively.
For the compound `O=C(O)c1csc(C2COc3ccccc3O2)n1` (configuration not stated), the figures for the IC50 at Caspase-7, on Caspase-8 [1] and against Caspase-3 were 170 µM, 75 µM and > 200 µM, respectively.
Regarding `O=C(Oc1ccc(Cl)cc1)c1csc(C2COc3ccccc3O2)n1` (configuration not stated), the IC50 against Caspase-7 and on Caspase-8 [1] was > 200 µM in each case.
For the compound `Cc1nc(C2COc3ccccc3O2)sc1C(=O)O` (configuration not stated), the concentration for half-maximal inhibition (IC50) on Caspase-7 was > 200 µM; at Caspase-8 [1], > 200 µM; on Caspase-3, 128 µM.
On to `CCOC(=O)c1sc(C2COc3ccccc3O2)nc1C` (configuration not stated), for which the IC50 against Caspase-7 and at Caspase-8 [1] was > 200 µM throughout.
As to `O=C(Sc1cccs1)c1csc(C2COc3ccccc3O2)n1` (configuration not stated), the IC50 was > 200 µM against Caspase-7 and 62 µM against Caspase-8 [1].
Take `FC(F)(F)c1cccc(-c2csc(C3COc4ccccc4O3)n2)c1` (configuration not stated): the affinity at Caspase-8 [2], expressed as Ki, was 2.7 µM.
